Test results from PubChem BioAssay.
Active and inactive are the calls of the source.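 Rule for the calls, unless noted: active = viability at or under a set limit in both replicates, limit being median viability minus 3 SD (cut at about 48% in these data, passing the limit was not always enough); inconclusive = at or under the limit in just one replicate; inactive = at or above the limit in both replicates.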

Legend:
[1] = Her2 expression decrease, cell viability multiplex – SKBR3 breast tumor cells, AlphaScreen, ATP viability, primary screen (AID 461;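 active = Her2 level under about 52% in both replicate screens, with viability over 70% of control, limit read from the data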;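 for Her2 level: lower value means less Her2 protein in the cells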;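 for viability: percent of carrier control wells set as 100% viability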); settings: SKBR3 Her2 protein level, 18-24 h, measured here: SKBR3 viability, ATP luminescence, at 10 µM
[2] = target: Receptor tyrosine-protein kinase erbB-2 (Homo sapiens) (UniProt P04626); assay: as above; settings: 18-24 h, at 10 µM, stronger effect = lower value
Chain of Receptor tyrosine-protein kinase erbB-2 (Homo sapiens) (P04626 whole entry, looked up): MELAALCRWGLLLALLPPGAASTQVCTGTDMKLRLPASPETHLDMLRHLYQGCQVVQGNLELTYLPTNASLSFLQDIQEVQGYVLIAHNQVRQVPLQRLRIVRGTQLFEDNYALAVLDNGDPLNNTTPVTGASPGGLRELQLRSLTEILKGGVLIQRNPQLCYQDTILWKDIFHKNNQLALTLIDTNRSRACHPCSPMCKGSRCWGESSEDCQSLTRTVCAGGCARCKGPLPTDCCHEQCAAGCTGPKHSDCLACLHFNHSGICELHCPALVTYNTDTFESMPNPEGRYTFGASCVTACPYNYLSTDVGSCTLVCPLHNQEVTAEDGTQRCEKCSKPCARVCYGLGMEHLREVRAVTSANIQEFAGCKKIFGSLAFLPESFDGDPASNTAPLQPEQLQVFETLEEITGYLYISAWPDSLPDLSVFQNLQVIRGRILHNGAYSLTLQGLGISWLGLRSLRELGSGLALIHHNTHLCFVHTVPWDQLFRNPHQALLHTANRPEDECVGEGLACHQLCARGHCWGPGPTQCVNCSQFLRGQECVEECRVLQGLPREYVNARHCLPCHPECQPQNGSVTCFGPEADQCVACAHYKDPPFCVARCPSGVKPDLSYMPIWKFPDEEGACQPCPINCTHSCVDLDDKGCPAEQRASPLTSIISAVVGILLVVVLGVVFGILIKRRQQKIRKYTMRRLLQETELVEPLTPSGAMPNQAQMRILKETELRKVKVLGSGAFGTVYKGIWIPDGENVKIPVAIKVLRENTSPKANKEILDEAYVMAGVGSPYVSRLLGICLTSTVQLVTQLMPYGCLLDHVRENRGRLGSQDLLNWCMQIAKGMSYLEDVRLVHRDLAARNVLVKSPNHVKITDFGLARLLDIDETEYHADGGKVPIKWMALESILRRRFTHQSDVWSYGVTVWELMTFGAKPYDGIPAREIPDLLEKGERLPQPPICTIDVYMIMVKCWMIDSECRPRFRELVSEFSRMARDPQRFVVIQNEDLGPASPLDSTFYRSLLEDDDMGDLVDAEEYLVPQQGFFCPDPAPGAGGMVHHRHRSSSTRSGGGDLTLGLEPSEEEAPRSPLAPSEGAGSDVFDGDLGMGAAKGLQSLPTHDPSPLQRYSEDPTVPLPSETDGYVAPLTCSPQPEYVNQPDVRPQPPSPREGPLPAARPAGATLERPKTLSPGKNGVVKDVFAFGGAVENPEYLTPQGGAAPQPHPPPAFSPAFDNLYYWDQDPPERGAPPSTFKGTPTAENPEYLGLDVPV

[3] = reduced viability of SK-BR-3 breast cancer cells – cell-based, 24 h, human, pilot screen (AID 572;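 active = viability at or below 10% of carrier control in both of two separate runs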;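 note: compound exposure lasted between 18 and 24 h rather than exactly 24 h; 100% = carrier-treated control wells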); settings: SK-BR-3 viability, CellTiter-Glo luminescence, at 10 µM, stronger effect = lower value
[4] = HUVEC growth inhibition – cell-based, human, primary screen (AID 575;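 active = viability at or below 30% in both replicate assays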;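 note: 100% = median of untreated cell wells with 0.1% DMSO on each plate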); settings: HUVEC proliferation, CellTiter-Glo luminescence, 72 h; at 10 µM; stronger effect = lower value
In short: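 Test system: HUVEC primary cells. Quantity: 1250 endothelial cells in each well. Dosing: single-point 10 µM, DMSO 0.1% final. Incubation: 72 h treatment at 37 °C. Measured by: CTG luminescence. Control set: DMSO cell controls and MePR drug controls. Plate: collagen-coated 384-well format.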

[5] = H69AR cell proliferation blockers – human, duplicate replicates, primary screen (AID 580); settings: H69AR lung tumor cells viability, ATP luminescence, 72 h; at 10 µM; stronger effect = lower value;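 note: 100% = mean luminescence of untreated wells and 0% = no signal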
[6] = MRP1 drug-resistance reversers in H69AR cells – cell-based, doxorubicin co-treatment, pilot screen (AID 601;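 active = viability loss from added drug above about 55%, and viability with drug at most 40%, in both replicates, limit read from the data, passing the limit was not always enough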); settings: CellTiter-Glo, 72 h, at 10 µM; for differential viability (reversal): stronger effect = higher value
[7] = yeast transport mutant growth inhibition pilot in 384-well plates, post-Golgi transport modulator project (AID 636; in the data active = inhibition above about 31%); settings: absorbance 615 nm, about 18 h, stronger effect = higher value
[8] = growth suppression of yeast trafficking mutant, preliminary HTS, modulators of trafficking downstream of Golgi apparatus project, 1536-format plate, OD 615 nm (AID 637; in the data active = inhibition above about 30%); settings: yeast transport mutant growth, absorbance 615 nm, 18 h; stronger effect = higher value
[9] = H69AR cells + 2 uM doxorubicin, measured here: viability with 2 uM doxorubicin, stronger effect = lower value
[10] = H69AR cells, compound alone cytotoxicity

| Structure (SMILES) | viability [1] [%] | Her2 level [2] | viability [3] | viability [4] | viability [5] | differential viability (reversal) ([6]; H69AR cells + 2 uM doxorubicin) | viability [6, 9] [%] | viability [6, 10] [%] | inhibition [7] | inhibition [8] |
| --- | --- | --- | --- | --- | --- | --- | --- | --- | --- | --- |
| CCOC(=O)C1=C(C)N=C2SC(C)C(=O)N2C1c1cccc(F)c1 (stereo not given) | 102 | 89.5% (inactive) | 102% (inactive) | 85.2% (inactive) | 87.5% (inactive) | 0.855% (inactive) | 86.7 | 87.5 | -3.82% (inactive) | 1.13% (inactive) |
| COc1ccccc1-c1nnc2sc(-c3ccc(N(C)C)cc3)nn12 | 79.5 | 64% (inactive) | 79.5% (inactive) | 34.5% (inactive) | 23.9% (active) | -15.2% (inactive) | 39.1 | 23.9 | -1.05% (inactive) | 1.09% (inactive) |
| COc1ccc(-c2cc(C(F)(F)F)nc(SCCC(=O)N3CCOCC3)n2)cc1 | 116 | 90.5% (inactive) | 116% (inactive) | 94.1% (inactive) | 90% (inactive) | 3.6% (inactive) | 86.4 | 90 | -1.71% (inactive) | 2.46% (inactive) |
| COc1ccccc1C1c2c(oc3ccc(Cl)cc3c2=O)C(=O)N1c1cc(C)on1 (stereo not given) | 86.5 | 82.5% (inactive) | 86.5% (inactive) | 70.7% (inactive) | 72.2% (inactive) | -3.51% (inactive) | 75.7 | 72.2 | -2.93% (inactive) | 8.71% (inactive) |
| Cc1ccc(NCc2nnc(SCC(=O)N3CCCCC3)n2CC2CCCO2)c(C)c1 (stereo not given) | 94.5 | 99% (inactive) | 94.5% (inactive) | 106% (inactive) | 88.7% (inactive) | 1.68% (inactive) | 87 | 88.7 | -6.8% (inactive) | 1.13% (inactive) |
| CC(C)(C)N(Cc1cc2ccccc2[nH]c1=O)C(=O)C1CCCCC1 | 104 | 118% (inactive) | 104% (inactive) | 69.4% (inactive) | 86.1% (inactive) | 3.29% (inactive) | 82.8 | 86.1 | -3.2% (inactive) | -7.21% (inactive) |
| N#Cc1nc(-c2ccco2)oc1N1CCN(c2cccc(Cl)c2)CC1 | 87 | 85.5% (inactive) | 87% (inactive) | 90.1% (inactive) | 90% (inactive) | -5.21% (inactive) | 95.2 | 90 | -4.13% (inactive) | 4.29% (inactive) |
| Cc1ccc(NC(=O)N2CCC(c3nc4c(nnn4Cc4cccc(Cl)c4)c(=O)[nH]3)CC2)cc1 | 81.5 | 76.5% (inactive) | 81.5% (inactive) | 61.8% (inactive) | 85.2% (inactive) | 19.6% (inactive) | 65.6 | 85.2 | -0.13% (inactive) | -1.45% (inactive) |
| O=C(NCC1COc2ccccc2O1)C1CCCN(S(=O)(=O)c2cnc[nH]2)C1 (stereo not given) | 88 | 101% (inactive) | 88% (inactive) | 91.9% (inactive) | 109% (inactive) | 18.9% (inactive) | 89.7 | 109 | -2.13% (inactive) | -2.95% (inactive) |
| O=C(CSc1nnc(Cn2cnc3ccccc32)o1)c1ccccc1 | 124 | 86.5% (inactive) | 124% (inactive) | 61.8% (inactive) | 73.3% (inactive) | -9.91% (inactive) | 83.2 | 73.3 | -6.84% (inactive) | 3.49% (inactive) |
| COc1ccccc1-n1cnc(N)c1C(C)=O | 110 | 103% (inactive) | 110% (inactive) | 105% (inactive) | 103% (inactive) | -0.75% (inactive) | 104 | 103 | -4.21% (inactive) | 7.7% (inactive) |
| Cc1cc(C)n(CC(=O)n2c3c(c4ccccc42)CCCC3)n1 | 116 | 117% (inactive) | 116% (inactive) | 75.3% (inactive) | 74.4% (inactive) | -6.97% (inactive) | 81.4 | 74.4 | -5.53% (inactive) | 3.77% (inactive) |
| COc1cccc(NC(=O)CSc2nnc(-c3cc(-c4ccccn4)nc4ccccc34)o2)c1 | 94.5 | 85% (inactive) | 94.5% (inactive) | 81% (inactive) | 76.4% (inactive) | -3.28% (inactive) | 79.7 | 76.4 | -1.22% (inactive) | -4.6% (inactive) |
| COc1ccccc1Nc1ncnc2c1cnn2-c1cccc(C)c1 | 94.5 | 88.5% (inactive) | 94.5% (inactive) | 87.7% (inactive) | 95.4% (inactive) | 10.9% (inactive) | 84.5 | 95.4 | -5.33% (inactive) | -8.71% (inactive) |
| COCCNC(=O)c1c(N)n(CCC2=CCCCC2)c2nc3ccccc3nc12 | 102 | 92% (inactive) | 102% (inactive) | 78.3% (inactive) | 89% (inactive) | 10.8% (inactive) | 78.2 | 89 | -6.03% (inactive) | -2.38% (inactive) |
| COc1ccc(OCC(=O)N2CCN(C(=O)c3cccs3)CC2)cc1 | 117 | 82.5% (inactive) | 117% (inactive) | 83.5% (inactive) | 87.4% (inactive) | 1.78% (inactive) | 85.6 | 87.4 | -3.29% (inactive) | -2.9% (inactive) |
| CCn1c(=O)cc(SCC(=O)NCC2CCCO2)c2ccccc21 (stereo not given) | 89 | 87% (inactive) | 89% (inactive) | 88.7% (inactive) | 87% (inactive) | 8.63% (inactive) | 78.4 | 87 | -3.03% (inactive) | -7.27% (inactive) |
| COC(=O)c1cn(C(=O)OC)c2ccccc12 | 96.5 | 102% (inactive) | 96.5% (inactive) | 85.1% (inactive) | 87.7% (inactive) | -0.61% (inactive) | 88.3 | 87.7 | -4.87% (inactive) | 4.1% (inactive) |
| O=C(C1CCC1)N1CCc2cc(S(=O)(=O)N3CCc4ccccc4C3)ccc21 | 88 | 97% (inactive) | 88% (inactive) | 72.1% (inactive) | 89% (inactive) | -5.04% (inactive) | 94 | 89 | -5.47% (inactive) | -7.54% (inactive) |
| O=C(Nc1ccc2c(c1)nc1n2CCSC1)c1ccccc1 | 97 | 114% (inactive) | 97% (inactive) | 108% (inactive) | 92.7% (inactive) | 15.9% (inactive) | 76.8 | 92.7 | -0.26% (inactive) | -6% (inactive) |
| CCc1ccccc1N=C1SCC(=O)N1C | 96.5 | 102% (inactive) | 96.5% (inactive) | 87.9% (inactive) | 97% (inactive) | 10.1% (inactive) | 86.8 | 97 | -6.67% (inactive) | -4.26% (inactive) |
| Cc1cc2nc3c(nc2cc1C)C1(C(=O)O)CCC3(C)C1(C)C (stereo not given) | 103 | 95.5% (inactive) | 103% (inactive) | 99.9% (inactive) | 95.3% (inactive) | -0.805% (inactive) | 96.1 | 95.3 | 0% (inactive) | -2.3% (inactive) |
| COC(=O)c1c(-c2ccc(F)cc2)noc1N | 94 | 97.5% (inactive) | 94% (inactive) | 89.4% (inactive) | 93.3% (inactive) | 3.79% (inactive) | 89.5 | 93.3 | -2.97% (inactive) | 1.33% (inactive) |
| COc1ccc2cc(CN(CCO)C(=O)c3ccccc3F)c(=O)[nH]c2c1 | 106 | 126% (inactive) | 106% (inactive) | 96.9% (inactive) | 95.3% (inactive) | 8.58% (inactive) | 86.7 | 95.3 | 2.86% (inactive) | -8.33% (inactive) |
| Cn1c(COc2ccc(Cl)cc2)nnc1SCC(=O)NC1CCCCC1 | 77 | 108% (inactive) | 77% (inactive) | 89.5% (inactive) | 103% (inactive) | 9.25% (inactive) | 94 | 103 | 2.13% (inactive) | 20.8% (inactive) |
| COC(=O)C1(C)NC(c2ccco2)C2C(=O)N(c3ccc(C)cc3)C(=O)C21 (stereo not given) | 106 | 95% (inactive) | 106% (inactive) | 96.6% (inactive) | 91.5% (inactive) | -3% (inactive) | 94.5 | 91.5 | -5.27% (inactive) | -3.83% (inactive) |
| CC(=O)c1ccc(NC2OC(C)C(O)C(O)C2O)cc1 (stereo not given) | 121 | 112% (inactive) | 121% (inactive) | 100% (inactive) | 91.3% (inactive) | 1.54% (inactive) | 89.8 | 91.3 | 2.24% (inactive) | -6.67% (inactive) |
| CCOc1ccc(N(CC)C(=O)COc2cc(=O)n(C)c3ccccc23)cc1 | 84.5 | 86% (inactive) | 84.5% (inactive) | 93.6% (inactive) | 86.1% (inactive) | -2.48% (inactive) | 88.6 | 86.1 | -3.07% (inactive) | 0.98% (inactive) |
